Results reported in ChEMBL document CHEMBL2311435, “Development of 18F-labeled picolinamide probes for PET imaging of malignant melanoma” (J Med Chem, 2013).

Assays:
[1] = Drug uptake in tumor of C57BL/6 mouse xenografted with mouse B16F10 cells at 3.7 MBq, iv after 1 hr by PET imaging analysis; assay type: ADME, organism-based, Neoplasm, B16-F10; conditions: in vivo
Summary of the method: (§1)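 Static small-animal PET at 0.5, 1 and 2 h after tail-vein injection of ~3.7 MBq (100 μCi) into B16F10-bearing C57BL/6 mice (n = 4 per probe). Isoflurane anesthesia, 5% induction and 2% maintenance in O2. Decay-corrected images. ROI-derived %ID/g assumes 1 g/ml density, without attenuation correction. Mean ± SD.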

Brain [2] = assay: Biodistribution in brain of C57BL/6 mouse xenografted with mouse B16F10 cells at 3.7 MBq, iv after 1 hr by gamma-scintillation counting analysis; assay type: ADME, organism-based, B16-F10; conditions: in vivo
Summary of the method: (§2)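 1.0 × 10^6 B16F10 cells in PBS injected subcutaneously into the right shoulder of C57BL/6 mice, grown to 0.5 cm (~10 day). Tail-vein injection of about 3.7 MBq (100 μCi) 18F probe in PBS (0.1 M, pH 7.4). Killed at 1.0 or 2.0 h p.i. (n = 4 per group). Tissues excised, weighed and gamma-counted; uptake expressed as %ID/g, mean ± SD.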

Pancreas [3] = assay: Biodistribution in pancreas of C57BL/6 mouse xenografted with mouse B16F10 cells at 3.7 MBq, iv after 1 hr by gamma-scintillation counting analysis; assay type: ADME, organism-based, B16-F10; conditions: in vivo; summary of the method: as §2
Heart [4] = assay: Biodistribution in heart of C57BL/6 mouse xenografted with mouse B16F10 cells at 3.7 MBq, iv after 1 hr by gamma-scintillation counting analysis; assay type: ADME, organism-based, B16-F10; conditions: in vivo; summary of the method: as §2
Mus musculus [5] = assay: Biodistribution in lungs of C57BL/6 mouse xenografted with mouse B16F10 cells at 3.7 MBq, iv after 1 hr by gamma-scintillation counting analysis; assay type: ADME, organism-based, Lung, B16-F10; conditions: in vivo; summary of the method: as §2
Nucleic Acid [6] = assay: Ratio of drug uptake in tumor to blood of C57BL/6 mouse xenografted with mouse B16F10 cells at 3.7 MBq, iv after 2 hrs by gamma-scintillation counting analysis; assay type: ADME, organism-based, B16-F10; conditions: tumour
Summary of the method: (§3)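 Same subcutaneous B16F10 model and tail-vein dose of about 3.7 MBq (100 μCi), n = 4 per group. Dissection at 1 or 2 h p.i. Gamma-counter %ID/g of tumor divided by that of blood, lung, liver or muscle, given as mean ± SD.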

Bone [7] = assay: Biodistribution in bone of C57BL/6 mouse xenografted with mouse B16F10 cells at 3.7 MBq, iv after 2 hrs by gamma-scintillation counting analysis; assay type: ADME, organism-based, Bone element, B16-F10; conditions: in vivo; summary of the method: as §2
Intestine [8] = assay: Biodistribution in intestine of C57BL/6 mouse xenografted with mouse B16F10 cells at 3.7 MBq, iv after 1 hr by gamma-scintillation counting analysis; assay type: ADME, organism-based, B16-F10; conditions: in vivo; summary of the method: as §2
Zone of skin [9] = assay: Biodistribution in skin of C57BL/6 mouse xenografted with mouse B16F10 cells at 3.7 MBq, iv after 2 hrs by gamma-scintillation counting analysis; assay type: ADME, organism-based, B16-F10; conditions: in vivo; summary of the method: as §2
Nucleic Acid [10] = assay: Ratio of drug uptake in tumor to lungs of C57BL/6 mouse xenografted with mouse B16F10 cells at 3.7 MBq, iv after 1 hr by gamma-scintillation counting analysis; assay type: ADME, organism-based, B16-F10; conditions: in vivo; summary of the method: as §3
[11] = Drug uptake in tumor of C57BL/6 mouse xenografted with mouse B16F10 cells at 3.7 MBq, iv after 0.5 hrs by PET imaging analysis; assay type: ADME, organism-based, Neoplasm, B16-F10; conditions: in vivo; summary of the method: as §1
Blood [12] = assay: Biodistribution in blood of C57BL/6 mouse xenografted with mouse B16F10 cells at 3.7 MBq, iv after 2 hrs by gamma-scintillation counting analysis; assay type: ADME, organism-based, B16-F10; conditions: in vivo; summary of the method: as §2
Liver [13] = assay: Biodistribution in liver of C57BL/6 mouse xenografted with mouse B16F10 cells at 3.7 MBq, iv after 1 hr by gamma-scintillation counting analysis; assay type: ADME, organism-based, B16-F10; conditions: in vivo; summary of the method: as §2
Blood [14] = assay: Biodistribution in blood of C57BL/6 mouse xenografted with mouse B16F10 cells at 3.7 MBq, iv after 1 hr by gamma-scintillation counting analysis; assay type: ADME, organism-based, B16-F10; conditions: in vivo; summary of the method: as §2
Nucleic Acid [15] = assay: Ratio of drug uptake in tumor to muscle of C57BL/6 mouse xenografted with mouse B16F10 cells at 3.7 MBq, iv after 2 hrs by gamma-scintillation counting analysis; assay type: ADME, organism-based, B16-F10; conditions: in vivo; summary of the method: as §3
Nucleic Acid [16] = assay: Ratio of drug uptake in tumor to lungs of C57BL/6 mouse xenografted with mouse B16F10 cells at 3.7 MBq, iv after 2 hrs by gamma-scintillation counting analysis; assay type: ADME, organism-based, B16-F10; conditions: in vivo; summary of the method: as §3
Mus musculus [17] = assay: Biodistribution in eye of C57BL/6 mouse xenografted with mouse B16F10 cells at 3.7 MBq, iv after 1 hr by gamma-scintillation counting analysis; assay type: ADME, organism-based, B16-F10; conditions: in vivo; summary of the method: as §2
Mus musculus [18] = assay: Biodistribution in eye of C57BL/6 mouse xenografted with mouse B16F10 cells at 3.7 MBq, iv after 2 hrs by gamma-scintillation counting analysis; assay type: ADME, organism-based, B16-F10; conditions: in vivo; summary of the method: as §2
Spleen [19] = assay: Biodistribution in spleen of C57BL/6 mouse xenografted with mouse B16F10 cells at 3.7 MBq, iv after 1 hr by gamma-scintillation counting analysis; assay type: ADME, organism-based, B16-F10; conditions: in vivo; summary of the method: as §2
Heart [20] = assay: Biodistribution in heart of C57BL/6 mouse xenografted with mouse B16F10 cells at 3.7 MBq, iv after 2 hrs by gamma-scintillation counting analysis; assay type: ADME, organism-based, B16-F10; conditions: in vivo; summary of the method: as §2
Mus musculus [21] = assay: Biodistribution in tumor of C57BL/6 mouse xenografted with mouse B16F10 cells at 3.7 MBq, iv after 2 hrs by gamma-scintillation counting analysis; assay type: ADME, organism-based, Neoplasm, B16-F10; conditions: in vivo; summary of the method: as §2
Pancreas [22] = assay: Biodistribution in pancreas of C57BL/6 mouse xenografted with mouse B16F10 cells at 3.7 MBq, iv after 2 hrs by gamma-scintillation counting analysis; assay type: ADME, organism-based, B16-F10; conditions: in vivo; summary of the method: as §2
Nucleic Acid [23] = assay: Ratio of drug uptake in tumor to liver of C57BL/6 mouse xenografted with mouse B16F10 cells at 3.7 MBq, iv after 1 hr by gamma-scintillation counting analysis; assay type: ADME, organism-based, B16-F10; conditions: in vivo; summary of the method: as §3
Mus musculus [24] = assay: Biodistribution in tumor of C57BL/6 mouse xenografted with mouse B16F10 cells at 3.7 MBq, iv after 1 hr by gamma-scintillation counting analysis; assay type: ADME, organism-based, Neoplasm, B16-F10; conditions: in vivo; summary of the method: as §2
Nucleic Acid [25] = assay: Ratio of drug uptake in tumor to blood of C57BL/6 mouse xenografted with mouse B16F10 cells at 3.7 MBq, iv after 1 hr by gamma-scintillation counting analysis; assay type: ADME, organism-based, B16-F10; conditions: tumour; summary of the method: as §3
Nucleic Acid [26] = assay: Ratio of drug uptake in tumor to muscle of C57BL/6 mouse xenografted with mouse B16F10 cells at 3.7 MBq, iv after 1 hr by gamma-scintillation counting analysis; assay type: ADME, organism-based, B16-F10; conditions: in vivo; summary of the method: as §3
Mus musculus [27] = assay: Biodistribution in lungs of C57BL/6 mouse xenografted with mouse B16F10 cells at 3.7 MBq, iv after 2 hrs by gamma-scintillation counting analysis; assay type: ADME, organism-based, Lung, B16-F10; conditions: in vivo; summary of the method: as §2
Spleen [28] = assay: Biodistribution in spleen of C57BL/6 mouse xenografted with mouse B16F10 cells at 3.7 MBq, iv after 2 hrs by gamma-scintillation counting analysis; assay type: ADME, organism-based, B16-F10; conditions: in vivo; summary of the method: as §2
Kidney [29] = assay: Biodistribution in kidney of C57BL/6 mouse xenografted with mouse B16F10 cells at 3.7 MBq, iv after 1 hr by gamma-scintillation counting analysis; assay type: ADME, organism-based, B16-F10; conditions: in vivo; summary of the method: as §2
Kidney [30] = assay: Biodistribution in kidney of C57BL/6 mouse xenografted with mouse B16F10 cells at 3.7 MBq, iv after 2 hrs by gamma-scintillation counting analysis; assay type: ADME, organism-based, B16-F10; conditions: in vivo; summary of the method: as §2
Muscle tissue [31] = assay: Biodistribution in muscle of C57BL/6 mouse xenografted with mouse B16F10 cells at 3.7 MBq, iv after 1 hr by gamma-scintillation counting analysis; assay type: ADME, organism-based, B16-F10; conditions: in vivo; summary of the method: as §2
Nucleic Acid [32] = assay: Ratio of drug uptake in tumor to liver of C57BL/6 mouse xenografted with mouse B16F10 cells at 3.7 MBq, iv after 2 hrs by gamma-scintillation counting analysis; assay type: ADME, organism-based, B16-F10; conditions: in vivo; summary of the method: as §3
Liver [33] = assay: Biodistribution in liver of C57BL/6 mouse xenografted with mouse B16F10 cells at 3.7 MBq, iv after 2 hrs by gamma-scintillation counting analysis; assay type: ADME, organism-based, B16-F10; conditions: in vivo; summary of the method: as §2
Stomach [34] = assay: Biodistribution in stomach of C57BL/6 mouse xenografted with mouse B16F10 cells at 3.7 MBq, iv after 2 hrs by gamma-scintillation counting analysis; assay type: ADME, organism-based, B16-F10; conditions: in vivo; summary of the method: as §2
[35] = Drug uptake in tumor of C57BL/6 mouse xenografted with mouse B16F10 cells at 3.7 MBq, iv after 2 hrs by PET imaging analysis; assay type: ADME, organism-based, Neoplasm, B16-F10; conditions: in vivo; summary of the method: as §1
Intestine [36] = assay: Biodistribution in intestine of C57BL/6 mouse xenografted with mouse B16F10 cells at 3.7 MBq, iv after 2 hrs by gamma-scintillation counting analysis; assay type: ADME, organism-based, B16-F10; conditions: in vivo; summary of the method: as §2
Bone [37] = assay: Biodistribution in bone of C57BL/6 mouse xenografted with mouse B16F10 cells at 3.7 MBq, iv after 1 hr by gamma-scintillation counting analysis; assay type: ADME, organism-based, Bone element, B16-F10; conditions: in vivo; summary of the method: as §2
Stomach [38] = assay: Biodistribution in stomach of C57BL/6 mouse xenografted with mouse B16F10 cells at 3.7 MBq, iv after 1 hr by gamma-scintillation counting analysis; assay type: ADME, organism-based, B16-F10; conditions: in vivo; summary of the method: as §2
Zone of skin [39] = assay: Biodistribution in skin of C57BL/6 mouse xenografted with mouse B16F10 cells at 3.7 MBq, iv after 1 hr by gamma-scintillation counting analysis; assay type: ADME, organism-based, B16-F10; conditions: in vivo; summary of the method: as §2
Muscle tissue [40] = assay: Biodistribution in muscle of C57BL/6 mouse xenografted with mouse B16F10 cells at 3.7 MBq, iv after 2 hrs by gamma-scintillation counting analysis; assay type: ADME, organism-based, B16-F10; conditions: in vivo; summary of the method: as §2
Brain [41] = assay: Biodistribution in brain of C57BL/6 mouse xenografted with mouse B16F10 cells at 3.7 MBq, iv after 2 hrs by gamma-scintillation counting analysis; assay type: ADME, organism-based, B16-F10; conditions: in vivo; summary of the method: as §2

Drug uptake [1]: 8.97 % ID/g
Drug uptake (Brain [2]): 0.49 % ID/g
Drug uptake (Pancreas [3]): 1.06 % ID/g
Drug uptake (Heart [4]): 0.6 % ID/g
Drug uptake (Mus musculus [5]): 0.88 % ID/g
Ratio (Nucleic Acid [6]): 44.33
Drug uptake (Bone [7]): 10.27 % ID/g
Drug uptake (Intestine [8]): 2.28 % ID/g
Drug uptake (Zone of skin [9]): 0.63 % ID/g
Ratio (Nucleic Acid [10]): 8.81
Drug uptake [11]: 9.52 % ID/g
Drug uptake (Blood [12]): 0.15 % ID/g
Drug uptake (Liver [13]): 2.07 % ID/g
Drug uptake (Blood [14]): 0.33 % ID/g
Ratio (Nucleic Acid [15]): 27.75
Ratio (Nucleic Acid [16]): 9.46
Drug uptake (Mus musculus [17]): 35.96 % ID/g
Drug uptake (Mus musculus [18]): 32.45 % ID/g
Drug uptake (Spleen [19]): 1.09 % ID/g
Drug uptake (Heart [20]): 0.37 % ID/g
Drug uptake (Mus musculus [21]): 8.66 % ID/g
Drug uptake (Pancreas [22]): 0.44 % ID/g
Ratio (Nucleic Acid [23]): 3.85
Drug uptake (Mus musculus [24]): 7.54 % ID/g
Ratio (Nucleic Acid [25]): 28.32
Ratio (Nucleic Acid [26]): 13.12
Drug uptake (Mus musculus [27]): 0.59 % ID/g
Drug uptake (Spleen [28]): 0.31 % ID/g
Drug uptake (Kidney [29]): 1.34 % ID/g
Drug uptake (Kidney [30]): 0.69 % ID/g
Drug uptake (Muscle tissue [31]): 0.6 % ID/g
Ratio (Nucleic Acid [32]): 4.16
Drug uptake (Liver [33]): 1.41 % ID/g
Drug uptake (Stomach [34]): 1.64 % ID/g
Drug uptake [35]: 9.73 % ID/g
Drug uptake (Intestine [36]): 0.98 % ID/g
Drug uptake (Bone [37]): 11.29 % ID/g
Drug uptake (Stomach [38]): 2.24 % ID/g
Drug uptake (Zone of skin [39]): 0.73 % ID/g
Drug uptake (Muscle tissue [40]): 0.2 % ID/g
Drug uptake (Brain [41]): 0.24 % ID/g
SMILES: CCN(CC)CCNC(=O)c1cc([18F])ccn1
